The list is not random: actives were taken first. Their share in the collection is about 3%.
SR-BI DiI-HDL act = activators of SR-BI mediated DiI-HDL uptake, primary screen, ldlA[mSR-BI] CHO cells, DiI fluorescence; 3 h; 100 = double the neutral-control signal; activation, % at 12.5 µM; 320,000 tested, 0.096% active;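 active = mean replicate activation of at least 60% and every replicate at or above 60%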;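 note: 0% = median plate neutral-control signal and 100% = twice that signal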
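Material – SR-BI-overexpressing, LDLR-lacking CHO cells · Medium – BSA-supplemented, HEPES-buffered Ham's F12, pH 7.4 · Doses – single concentration · Times – compound with DiI-HDL co-incubation, 3 h at 37 °C · Measured by – bottom-read fluorescence, 550/595 nm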
Kir21 inh = inhibitors of mouse Kir2.1 inward-rectifier potassium channel; Inward rectifier potassium channel 2 (Mus musculus), P35561; HEK293-Kir2.1, FluxOR thallium flux fluorescence; stronger effect = lower value; B-score at 10 µM; 310,000 tested, 0.85% active; AID 1672, 2009;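 active = fluorescence ratio B-score at or below minus 3 SD of library scores, with starting-brightness B-score within 2 SD, cut at about -4.2 in these data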;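 note: channel flux triggered by added potassium and thallium sulfate stimulus; B-score of peak minus minimum fluorescence over baseline after thallium stimulus; more negative B-score means stronger Kir2.1 block with less thallium influx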
SR-BI HDL uptake = inhibitors of SR-BI mediated HDL lipid uptake, primary screen, ldlA[mSR-BI] cells, fluorescence, single point; Scavenger receptor class B member 1 (Mus musculus), Q61009; ldlA[mSR-BI] CHO cells, DiI-HDL uptake fluorescence, 3 h; inhibition, % at 12.5 µM; 320,000 tested, 0.96% active; AID 488896, 2010;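 active = mean replicate inhibition of at least 70% and a set share of replicates each scoring 70 or more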;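 note: 0% = median of neutral control wells and 100% = median of positive control wells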
Target sequence (Q61009 whole entry, looked up): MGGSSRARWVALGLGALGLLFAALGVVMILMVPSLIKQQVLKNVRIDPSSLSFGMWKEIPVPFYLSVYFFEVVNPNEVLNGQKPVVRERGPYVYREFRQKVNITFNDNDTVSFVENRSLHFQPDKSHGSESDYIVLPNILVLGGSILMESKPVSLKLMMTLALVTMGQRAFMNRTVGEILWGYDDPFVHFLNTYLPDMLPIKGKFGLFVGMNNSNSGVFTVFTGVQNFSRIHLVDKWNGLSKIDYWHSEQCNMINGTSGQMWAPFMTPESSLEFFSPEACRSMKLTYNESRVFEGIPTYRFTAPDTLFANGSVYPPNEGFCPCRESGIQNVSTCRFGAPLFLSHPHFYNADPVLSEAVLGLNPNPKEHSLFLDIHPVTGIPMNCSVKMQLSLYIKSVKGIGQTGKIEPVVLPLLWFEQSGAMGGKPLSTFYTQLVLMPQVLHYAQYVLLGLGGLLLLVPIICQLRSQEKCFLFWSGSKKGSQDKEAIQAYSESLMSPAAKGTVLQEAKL
ANO1 activ = TMEM16A chloride channel activators or potentiators, primary screen, cell-based, HTS; HEK293 TMEM16A/YFP-H148Q/I152L, iodide quench fluorescence; stronger effect = lower value; Anoctamin-1 (Mus musculus), Q8BHY3; 340,000 tested, 0.3% active; AID 623877, 2012; B-score at 10 µM;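 active = fluorescence-ratio B-score plate-corrected deviation score at least 3 library SD below zero, with starting fluorescence score within 5 deviations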;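 note: channel opened by trigger with iodide after compound preincubation; score built on the fluorescence ratio of max minus min over baseline; more negative score means more quench and so TMEM16A activation or potentiation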
TMEM16A inh = TMEM16A chloride channel inhibitors, primary screen, cell-based, HTS; Anoctamin-1 (Mus musculus), Q8BHY3; HEK293 TMEM16A/YFP iodide influx fluorescence, ionomycin; normalized B-score (activity score, 25-100; higher = stronger inhibition) at 10 µM; 310,000 tested, 1.2% active;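 active = ratio plate-corrected score three or more library SD toward inhibition, starting fluorescence score within five deviations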;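 note: score derived from kinetic fluorescence span divided by baseline fluorescence per well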
DNA FID counter = compounds displacing fluorescent DNA intercalator, primary screen, artefact control for HCV NS3 helicase inhibitor project, biochemical, FID fluorescence | DNA fluorescent intercalator displacement | inhibition, % at 7.9 µM | 290,000 tested, 0.17% active | AID 1845, 2009; in the data active = inhibition above about 37%;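 note: 0% = vehicle and 100% = reference compound; higher means more ethidium bromide displaced from hairpin DNA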
Numbers without * were called inactive; i = inactive; nt = no result given.

SMILES | SR-BI DiI-HDL act | Kir21 inh | SR-BI HDL uptake | ANO1 activ | TMEM16A inh | DNA FID counter
COC(=O)C1=C(C)N(CC2CC2)C(=NCc2cccc(Cl)c2)N[C@H]1c1ccccc1 | 3 | -4.6* | -3 | i | i | 10
NC(=S)NN=Cc1ccc(-c2ccc(S(=O)(=O)Nc3ncccn3)cc2)o1 | -5 | nt | 5 | i | nt | nt
Cc1cc(C)c(S(=O)(=O)N2CCN(C(=O)C(C)Cn3nc(C)nc3C)CC2)c(C)c1 (configuration not stated) | nt | -0.41 | nt | i | i | -25
CC(Cc1ccccc1)NC(=S)CN1CCCC1=S (configuration not stated) | 8 | -4.6* | -8 | i | i | -7
CCc1ccc(/C=C2\SC(=S)N(CCCC(=O)Nc3ccc(C(=O)O)cc3)C2=O)cc1 | -2 | 2.8 | 2 | i | 100* | -26
COc1ccc(Nc2nc(-c3cccs3)nc3ccccc23)c(OC)c1 | -77 | -0.8 | 77* | i | i | 5
Cc1ccsc1C(=O)C1CCCN(Cc2cccn2-c2ccc(Cl)cn2)C1 (configuration not stated) | nt | -4.6* | nt | i | i | 13
c1ccc2c(c1)nc(N1CCOCC1)c1nnnn12 | 10 | 0.96 | -10 | i | i | 6
Cc1ccc(OCC(=O)N2N=C(C(F)(F)F)CC2(O)C(C)(C)C)cc1C (configuration not stated) | -4 | -4.2* | 4 | i | 100* | -33
COc1ccc2c(c1)CCc1cc(C(=O)N3CCN(c4ccc(N5CCOCC5)nn4)CC3)sc1-2 | -77 | 0.8 | 77* | i | i | -21
CSc1cccc(CN2CCC(Oc3ccc(C(=O)N4CCCCC4)cc3)CC2)c1 | -58 | -5.5* | 58 | i | i | 11
C/C(=C\C(=O)c1ccc(Br)cc1)NCc1ccc(C)cc1 | 7 | -0.26 | -7 | i | 100* | -7
CCC(=O)OCC(=O)[C@@]1(OC(=O)CC)[C@@H](C)C[C@H]2[C@@H]3CCC4=CC(=O)C=C[C@]4(C)[C@@]3(Cl)[C@@H](O)C[C@@]21C | -36 | nt | 36 | i | i | nt
COc1ccccc1CN1CCCC(CNC(=O)c2cccc3ccccc23)C1 (configuration not stated) | -19 | -2.9 | 19 | i | i | 14
CCN(CC)CC(=O)Nc1cc(N(C)C)nc2ccccc12 | -11 | -0.51 | 11 | i | i | 49*
O=S(=O)(/N=C(/Nc1cccnc1Cl)c1ccccc1)c1ccccc1 | 0 | nt | 0 | i | nt | nt
CC(=O)/C(C#N)=C1\NC(=O)C(Cc2ccccc2Cl)S1 (configuration not stated) | 16 | 2.1 | -16 | nt | i | -16
C#CCOCCOCCOCCNc1nc(N2CCN(C(=O)[C@H](CCCCN)n3cc([C@@H](N)CC(C)C)nn3)CC2)nc(N2CCN(C(=O)[C@H](Cc3ccc(O)cc3)n3cc([C@@H](N)CC(C)C)nn3)CC2)n1 | nt | 0.46 | nt | nt | i | 44*
COc1cc(C(=O)Oc2ccc(/C=N/NC(=O)c3ccncc3)cc2)cc(OC)c1OC | -73 | -1.1 | 73* | i | i | -47
O=C(Cn1c(NCCCO)nc2ccccc21)c1ccc(Cl)cc1 | -11 | -0.07 | 11 | i | i | 24
CSCCOC(=O)c1[nH]c2c(c1C)C(=O)CC(c1ccco1)C2 (configuration not stated) | -29 | 2.2 | 29 | i | i | -7
N=c1n(CCN2CCCCC2)c2ccccc2n1CC(O)c1ccc(Cl)c(Cl)c1 (configuration not stated) | 3 | -8.6* | -3 | i | i | 34
C/C(CCc1oc2c(Br)cc(Br)cc2c1-c1ccc(C)o1)=N\O | -78 | 1.3 | 78* | i | i | -13
C[C@H]1COC(=O)[C@H](CC(=O)OC(C)(C)C)C/C=C\C[C@H](CC(=O)N(CCO)Cc2ccccc2)C(=O)N1 | 10 | nt | -10 | i | nt | nt
COc1ccccc1CN1CC(C(=O)NCCN2CCOC2=O)CCC1=O (configuration not stated) | 18 | 0.84 | -18 | i | i | -14
SMILES | SR-BI DiI-HDL act | Kir21 inh | SR-BI HDL uptake | ANO1 activ | TMEM16A inh | DNA FID counter
Cc1ccc(C(=O)Nc2cccc(-c3ccc(N4CCOCC4)nn3)c2)cc1[N+](=O)[O-] | -73 | 1.5 | 73* | i | i | nt
COc1ccc(CNC(=O)CSc2cc(=O)n(C)c3ccccc23)cc1 | 53 | -0.61 | -53 | i | i | -15
c1ccc(-c2cncn2-c2ccccc2)cc1 | 5 | -2.6 | -5 | i | i | nt
COc1cc(NC(=O)c2ccc(C)cc2C)ccc1NC(=O)c1cccs1 | -84 | 0.4 | 84* | i | i | -30
CS(=O)(=O)N1CCN(c2ccc(NC(=O)c3ccc(-c4ccc(Cl)cc4)o3)cc2)CC1 | -33 | 0.64 | 33 | i | i | 0
C=CCOc1c(Br)cc(/C=C2\SC(=Nc3ccccc3)NC2=O)cc1OC | -72 | 1.7 | 72* | i | i | -12
CCCC(c1nnnn1Cc1cccs1)N1CCN(c2nc3ccccc3s2)CC1 (configuration not stated) | -9 | 0.63 | 9 | -13* | i | -7
CC1=C(C(=O)Nc2cc(C(=O)N3CCN(c4cccc(C)c4C)CC3)ccc2C)SCCO1 | -55 | 0.12 | 55 | -7.1* | i | -61
CC1(c2ccc(Cl)cc2Cl)NC(=O)N(CC(=O)NC2CCCCC2)C1=O (configuration not stated) | -8 | nt | 8 | i | nt | nt
O=C(Nc1cc(NC(=O)c2ccccc2F)ccc1Cl)c1ccccc1 | -19 | 0.05 | 19 | nt | i | -21
O=c1c(C=NCC2CCCO2)c(-c2ccccc2)[nH]n1-c1ccc([N+](=O)[O-])cc1 (configuration not stated) | nt | 0.08 | nt | i | i | -5
Cc1nc2nc(-c3ccccc3)cc(=O)n2[nH]1 | -7 | 0.21 | 7 | i | i | -1
O=C(CSc1nn(-c2ccccc2)c(=S)s1)Nn1cnnc1 | 22 | 1.5 | -22 | nt | i | -3
CCC1(c2ccc(F)cc2)NC(=O)N(CC(=O)N2CCN(S(=O)(=O)c3ccc(C)cc3C)CC2)C1=O (configuration not stated) | -10 | nt | 10 | i | nt | nt
COC(=O)c1sc2ncn(CC(=O)NCCc3ccc(OC)c(OC)c3)c(=O)c2c1C | -76 | 1.4 | 76* | i | i | -11
CCOc1ccc(NC(=O)c2ccccc2OCC(=O)c2ccccc2)cc1 | -65 | -2.6 | 65 | i | i | -4
CN(C)CCOC1c2ccccc2C=Cc2ccccc21 | nt | -0.5 | nt | i | i | nt
COc1cc(Cl)cc2c1Sc1ccccc1/C2=C/CCN(C)C | -20 | -13* | 45 | i | i | 20
COc1ccc(S(=O)(=O)Nc2cc(S(=O)(=O)c3ccccc3)c(O)cc2C)cc1 | 18 | -0.01 | -18 | i | i | -12
O=S(=O)(NC1CCCCC1N1CCN(c2ccc(F)cc2)CC1)c1ccc(Cl)cc1 (configuration not stated) | -11 | -0.66 | 11 | -34* | i | 22
